Key:
[1] = target: C-C chemokine receptor type 1 (Homo sapiens) (UniProt P32246); test: Displacement of [125I]MIP-1alpha from human CCR1 receptor at 10 uM relative to control
Method in brief: (§1)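 Outsourced CNS panel of 55 receptor binding assays run by Cerep. Compound tested at 10 μM, the default primary-binding concentration, with inhibition expressed relative to control. Inhibition above 50% taken as a significant effect.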

Homo sapiens [2] = species on record: Homo sapiens; test: Inhibition of Na+ channel (unknown origin) at 10 uM by [3H]batrachotoxinin binding assay relative to control
Method in brief: (§2)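 Radioligand binding was run at a contract laboratory as part of a 55-target CNS receptor panel. Test concentration was 10 μM. Inhibition of specific binding was expressed relative to control, and inhibition greater than 50% was taken as significant.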

[3] = target: Neuromedin-K receptor (Homo sapiens) (UniProt P29371); test: Displacement of [3H]-SR142801 from human NK3 receptor at 10 uM relative to control; method in brief: as §1
Chain of Neuromedin-K receptor (Homo sapiens) (P29371 whole entry): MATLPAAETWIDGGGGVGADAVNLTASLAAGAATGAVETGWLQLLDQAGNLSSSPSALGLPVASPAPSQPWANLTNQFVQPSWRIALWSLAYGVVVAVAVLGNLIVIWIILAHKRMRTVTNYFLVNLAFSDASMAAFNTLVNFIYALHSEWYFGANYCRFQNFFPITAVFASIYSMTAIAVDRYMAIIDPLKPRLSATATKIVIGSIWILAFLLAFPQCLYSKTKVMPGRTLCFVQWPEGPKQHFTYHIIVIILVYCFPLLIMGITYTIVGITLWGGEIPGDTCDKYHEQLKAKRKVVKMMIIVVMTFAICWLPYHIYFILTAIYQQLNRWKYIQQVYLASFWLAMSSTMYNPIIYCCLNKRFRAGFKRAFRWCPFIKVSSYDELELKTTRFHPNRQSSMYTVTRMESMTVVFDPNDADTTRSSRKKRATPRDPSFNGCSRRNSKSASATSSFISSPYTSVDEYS

Homo sapiens [4] = species on record: Homo sapiens; test: Displacement of [3H]GABA from GABA receptor (unknown origin) at 10 uM relative to control; method in brief: as §1
[5] = target: Delta-type opioid receptor (Homo sapiens) (UniProt P41143); test: Displacement of [3H] DADLE from human delta opioid receptor at 10 uM relative to control; method in brief: as §1
Chain of Delta-type opioid receptor (Homo sapiens) (P41143 whole entry): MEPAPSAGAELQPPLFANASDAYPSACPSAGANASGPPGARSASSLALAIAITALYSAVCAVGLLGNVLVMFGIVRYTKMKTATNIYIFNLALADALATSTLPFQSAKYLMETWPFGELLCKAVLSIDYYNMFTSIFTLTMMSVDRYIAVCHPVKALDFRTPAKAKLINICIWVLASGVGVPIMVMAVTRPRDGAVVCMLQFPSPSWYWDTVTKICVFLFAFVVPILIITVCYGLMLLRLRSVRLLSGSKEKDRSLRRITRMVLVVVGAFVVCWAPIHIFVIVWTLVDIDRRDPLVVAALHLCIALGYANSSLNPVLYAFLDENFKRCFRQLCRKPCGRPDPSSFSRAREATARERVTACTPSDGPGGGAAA

[6] = target: 5-hydroxytryptamine receptor 1B (Homo sapiens) (UniProt P28222); test: Displacement of [125I]CYP from human 5-HT1B receptor at 10 uM relative to control; method in brief: as §1
Chain of 5-hydroxytryptamine receptor 1B (Homo sapiens) (P28222 whole entry): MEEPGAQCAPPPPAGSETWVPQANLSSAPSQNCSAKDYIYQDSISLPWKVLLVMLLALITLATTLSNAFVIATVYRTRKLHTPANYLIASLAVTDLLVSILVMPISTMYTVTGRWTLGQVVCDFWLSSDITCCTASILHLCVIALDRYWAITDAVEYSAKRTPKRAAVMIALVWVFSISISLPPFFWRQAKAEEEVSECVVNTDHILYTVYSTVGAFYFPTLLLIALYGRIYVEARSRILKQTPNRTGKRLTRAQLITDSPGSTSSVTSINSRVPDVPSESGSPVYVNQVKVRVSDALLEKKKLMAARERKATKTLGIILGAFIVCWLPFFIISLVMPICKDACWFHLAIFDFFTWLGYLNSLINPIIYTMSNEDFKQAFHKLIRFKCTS

[7] = Drug uptake in Sprague-Dawley rat brain at 0.5 mg/kg ip after 2 hrs
[8] = target: Beta-1 adrenergic receptor (Homo sapiens) (UniProt P08588); test: Displacement of [3H]CGP-12177 from human beta1-adrenergic receptor at 10 uM relative to control; method in brief: as §1
Chain of Beta-1 adrenergic receptor (Homo sapiens) (P08588 whole entry, looked up): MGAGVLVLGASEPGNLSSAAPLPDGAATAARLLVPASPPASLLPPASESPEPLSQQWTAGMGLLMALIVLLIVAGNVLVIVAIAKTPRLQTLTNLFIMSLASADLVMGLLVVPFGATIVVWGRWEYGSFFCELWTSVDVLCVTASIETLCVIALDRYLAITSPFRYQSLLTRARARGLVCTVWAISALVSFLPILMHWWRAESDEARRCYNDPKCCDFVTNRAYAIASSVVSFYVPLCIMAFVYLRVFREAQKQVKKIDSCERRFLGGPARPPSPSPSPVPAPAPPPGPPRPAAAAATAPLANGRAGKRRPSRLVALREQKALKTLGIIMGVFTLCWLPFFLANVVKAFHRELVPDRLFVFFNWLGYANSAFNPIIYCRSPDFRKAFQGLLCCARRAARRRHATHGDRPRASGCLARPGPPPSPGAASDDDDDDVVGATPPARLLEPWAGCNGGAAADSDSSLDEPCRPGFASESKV

Salmonella typhimurium [9] = test: Mutagenic activity in Salmonella typhimurium TA100 assessed as number of reversion mutation at 10 ug/plate; assay type: toxicity, organism-based; settings: salmonella enterica subsp. enterica serovar typhimurium
Method in brief: (§3)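 Ames reversion test in Salmonella typhimurium TA98 and TA100, with and without rat liver S9 metabolic activation. Compound was dissolved in DMSO and added at 3–5000 μg/plate. Each dose, vehicle and positive control was plated in triplicate, and revertant colonies were counted.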

[10] = Ratio of drug level in Sprague-Dawley rat brain to plasma at 0.5 mg/kg iv after 0.25 hrs; assay type: ADME, organism-based; parameters: dose 0.5 mg/kg, route intravenous; settings: read-out: BPR
[11] = Drug uptake in Sprague-Dawley rat plasma at 0.5 mg/kg iv after 1 hrs; assay type: ADME, organism-based; parameters: dose 0.5 mg/kg, route intravenous
Method in brief: (§4)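 Male SD rats, fasted overnight until 6 h post-dose; single 0.5 mg/kg femoral-vein injection; blood drawn into heparin at 5, 15, 30 min, 1, 2 and 4 h; plasma stored at -40 °C; drug levels by LC/MS/MS; noncompartmental parameters.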

[12] = target: Histamine H1 receptor (Homo sapiens) (UniProt P35367); test: Displacement of [3H]Pyrilamine from human histamine H1 receptor at 10 uM relative to control; method in brief: as §1
Chain of Histamine H1 receptor (Homo sapiens) (P35367 whole entry): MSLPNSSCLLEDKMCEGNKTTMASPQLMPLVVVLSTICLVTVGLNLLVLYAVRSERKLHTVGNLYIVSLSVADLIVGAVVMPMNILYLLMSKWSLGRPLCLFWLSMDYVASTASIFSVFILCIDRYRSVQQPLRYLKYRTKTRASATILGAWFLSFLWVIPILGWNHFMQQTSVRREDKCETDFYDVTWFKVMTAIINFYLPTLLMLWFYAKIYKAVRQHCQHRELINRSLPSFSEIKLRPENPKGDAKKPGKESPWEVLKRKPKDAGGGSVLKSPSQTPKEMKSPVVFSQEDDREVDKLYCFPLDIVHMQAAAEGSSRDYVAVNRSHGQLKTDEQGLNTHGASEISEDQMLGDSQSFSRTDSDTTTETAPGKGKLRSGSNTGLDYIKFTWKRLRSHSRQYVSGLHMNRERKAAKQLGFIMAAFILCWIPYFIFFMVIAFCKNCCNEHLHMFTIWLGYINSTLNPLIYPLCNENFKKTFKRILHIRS

[13] = Acute toxicity in KM mouse assessed as survival at 750 mg/kg, po up to 14 days (reference value: 100%); assay type: organism-based; parameters: dose 750 mg/kg, route oral; settings: in vivo
[14] = Drug uptake in Sprague-Dawley rat plasma at 0.5 mg/kg iv after 0.50 hrs; assay type: ADME, organism-based; parameters: dose 0.5 mg/kg, route intravenous; method in brief: as §4
Rattus norvegicus [15] = test: Antidepressant activity in rat assessed as reduction in immobility time at 10 mg/kg, po by forced swimming test relative to control; assay type: functional
Method in brief: (§5)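 Male rats dosed orally at 5, 10 or 20 mg/kg alongside vehicle and venlafaxine 30 mg/kg PO groups. 1 h post-dose, each rat placed in a glass cylinder (40 cm × 18 cm) holding 15 cm of 25 ± 1 °C water. Immobility time recorded over a 6 min trial; significant main effects followed by post hoc Fisher's test.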

Rattus norvegicus [16] = test: Toxicity in rat assessed as effect on locomotion at 20 mg/kg, po after 60 mins by spontaneous locomotor test; assay type: organism-based; parameters: dose 20 mg/kg, route oral; settings: in vivo, 1 h
Method in brief: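 Rats dosed orally at 20 mg/kg, with vehicle and venlafaxine 30 mg/kg PO as controls; 60 min later placed singly in novel 40×40×50 cm cages under dim light with sound attenuation; activity recorded automatically in 5 min bins over 30 min; mean ± SEM.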

Rattus norvegicus [17] = test: Antidepressant activity in po dosed rat assessed as reduction in immobility time by forced swimming test; assay type: functional, organism-based; method in brief: as §5
Salmonella typhimurium [18] = test: Mutagenic activity in Salmonella typhimurium TA100 assessed as number of reversion mutation at 30 ug/plate; assay type: toxicity, organism-based; settings: salmonella enterica subsp. enterica serovar typhimurium; method in brief: as §3
[19] = AUC (0 to infinity) in Sprague-Dawley rat at 0.5 mg/kg, iv; assay type: ADME, organism-based; parameters: time infinity, dose 0.5 mg/kg, route intravenous; settings: plasma
Method in brief: (§6)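 Male SD rats, fasted overnight until 6 h post-dose. PO group received single 2 mg/kg with heparinized blood sampled at 5, 15, 30 min, 1, 2, 4, 8, 24 h. IV group received single 0.5 mg/kg via femoral vein with sampling at 5, 15, 30 min, 1, 2, 4 h. Plasma stored at -40 °C, quantified by LC/MS/MS; 24 rats per group.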

Homo sapiens [20] = species on record: Homo sapiens; test: Inhibition of GABA-gated chloride channel (unknown origin) at 10 uM by [35S]TBPS binding assay relative to control
Method in brief: (§7)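 Outsourced CNS receptor panel (55 binding assays); compound tested at 10 μM in primary radioligand binding; specific binding inhibition expressed relative to control, with >50% inhibition taken as a significant effect.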

[21] = target: Type-1 angiotensin II receptor (Homo sapiens) (UniProt P30556); test: Displacement of [125I][Sar1,Ile8]-ATII from human angiotensin AT1 receptor at 10 uM relative to control; method in brief: as §1
Chain of Type-1 angiotensin II receptor (Homo sapiens) (P30556 whole entry): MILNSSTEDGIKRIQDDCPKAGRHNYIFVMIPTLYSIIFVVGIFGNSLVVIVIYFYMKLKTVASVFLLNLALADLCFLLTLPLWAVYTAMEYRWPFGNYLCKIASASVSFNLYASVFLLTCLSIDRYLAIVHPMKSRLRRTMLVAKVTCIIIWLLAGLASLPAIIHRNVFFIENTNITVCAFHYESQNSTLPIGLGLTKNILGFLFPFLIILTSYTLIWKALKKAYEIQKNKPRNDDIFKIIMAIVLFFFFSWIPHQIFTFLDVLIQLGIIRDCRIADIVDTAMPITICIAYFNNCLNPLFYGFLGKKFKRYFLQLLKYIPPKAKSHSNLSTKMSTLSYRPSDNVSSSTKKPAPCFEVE

[22] = target: D(2) dopamine receptor (Homo sapiens) (UniProt P14416); test: Displacement of [3H]N-Methylspiperone from human dopamine D2S receptor at 10 uM relative to control; method in brief: as §1
Chain of D(2) dopamine receptor (Homo sapiens) (P14416 whole entry): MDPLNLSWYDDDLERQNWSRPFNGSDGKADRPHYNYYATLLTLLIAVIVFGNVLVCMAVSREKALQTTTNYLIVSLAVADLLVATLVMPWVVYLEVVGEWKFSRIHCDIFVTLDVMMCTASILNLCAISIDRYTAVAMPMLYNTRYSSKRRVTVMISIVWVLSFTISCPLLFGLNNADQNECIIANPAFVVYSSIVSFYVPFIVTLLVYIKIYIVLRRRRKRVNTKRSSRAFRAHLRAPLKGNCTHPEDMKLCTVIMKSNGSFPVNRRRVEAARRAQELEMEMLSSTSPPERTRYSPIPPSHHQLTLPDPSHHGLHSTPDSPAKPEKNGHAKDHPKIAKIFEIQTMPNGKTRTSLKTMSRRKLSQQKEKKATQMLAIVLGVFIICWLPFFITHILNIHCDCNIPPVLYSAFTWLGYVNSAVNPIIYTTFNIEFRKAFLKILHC

Salmonella typhimurium [23] = test: Mutagenic activity in Salmonella typhimurium TA100 assessed as number of reversion mutation at 5000 ug/plate; assay type: toxicity, organism-based; settings: salmonella enterica subsp. enterica serovar typhimurium; method in brief: as §3
Salmonella typhimurium [24] = test: Mutagenic activity in Salmonella typhimurium TA98 assessed as number of reversion mutation at 5000 ug/plate; assay type: toxicity, organism-based; settings: salmonella enterica subsp. enterica serovar typhimurium; method in brief: as §3
[25] = Drug uptake in Sprague-Dawley rat brain at 0.5 mg/kg ip after 0.08 hrs
[26] = target: Cannabinoid receptor 1 (Homo sapiens) (UniProt P21554); test: Displacement of [3H]-CP55940 from human CB1 receptor at 10 uM relative to control; method in brief: as §1
Chain of Cannabinoid receptor 1 (Homo sapiens) (P21554 whole entry): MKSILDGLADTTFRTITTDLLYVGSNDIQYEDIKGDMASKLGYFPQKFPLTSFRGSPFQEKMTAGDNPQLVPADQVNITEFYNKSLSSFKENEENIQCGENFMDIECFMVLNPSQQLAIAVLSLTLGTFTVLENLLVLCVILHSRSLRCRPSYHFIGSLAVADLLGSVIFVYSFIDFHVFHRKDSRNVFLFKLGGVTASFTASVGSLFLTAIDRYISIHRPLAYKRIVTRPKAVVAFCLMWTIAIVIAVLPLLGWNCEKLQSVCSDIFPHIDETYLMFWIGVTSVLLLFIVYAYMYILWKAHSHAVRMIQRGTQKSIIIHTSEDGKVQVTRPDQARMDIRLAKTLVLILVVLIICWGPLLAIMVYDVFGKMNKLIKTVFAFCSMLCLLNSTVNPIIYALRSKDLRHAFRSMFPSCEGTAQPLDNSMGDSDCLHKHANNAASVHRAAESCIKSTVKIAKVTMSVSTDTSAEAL

Homo sapiens [27] = species on record: Homo sapiens; test: Inhibition of Kv channel (unknown origin) at 10 uM by [125I]alpha-dendrotoxin binding assay relative to control; method in brief: as §2
[28] = target: Kappa-type opioid receptor (Homo sapiens) (UniProt P41145); test: Displacement of [3H]U69593 from human kappa opioid receptor at 10 uM relative to control; method in brief: as §7
Chain of Kappa-type opioid receptor (Homo sapiens) (P41145 whole entry): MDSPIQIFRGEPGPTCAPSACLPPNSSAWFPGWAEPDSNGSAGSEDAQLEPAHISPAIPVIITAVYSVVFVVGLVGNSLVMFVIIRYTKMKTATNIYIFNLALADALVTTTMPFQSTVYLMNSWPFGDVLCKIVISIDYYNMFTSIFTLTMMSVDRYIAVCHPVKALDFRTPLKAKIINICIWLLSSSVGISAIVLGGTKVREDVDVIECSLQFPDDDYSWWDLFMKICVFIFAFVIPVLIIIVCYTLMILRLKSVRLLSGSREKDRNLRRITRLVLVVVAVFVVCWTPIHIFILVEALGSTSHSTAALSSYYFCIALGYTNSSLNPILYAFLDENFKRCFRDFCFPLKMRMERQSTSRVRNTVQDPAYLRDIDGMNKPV

[29] = target: Mu-type opioid receptor (Homo sapiens) (UniProt P35372); test: Displacement of […] from human mu opioid receptor at 10 uM relative to control; method in brief: as §1
Chain of Mu-type opioid receptor (Homo sapiens) (P35372 whole entry): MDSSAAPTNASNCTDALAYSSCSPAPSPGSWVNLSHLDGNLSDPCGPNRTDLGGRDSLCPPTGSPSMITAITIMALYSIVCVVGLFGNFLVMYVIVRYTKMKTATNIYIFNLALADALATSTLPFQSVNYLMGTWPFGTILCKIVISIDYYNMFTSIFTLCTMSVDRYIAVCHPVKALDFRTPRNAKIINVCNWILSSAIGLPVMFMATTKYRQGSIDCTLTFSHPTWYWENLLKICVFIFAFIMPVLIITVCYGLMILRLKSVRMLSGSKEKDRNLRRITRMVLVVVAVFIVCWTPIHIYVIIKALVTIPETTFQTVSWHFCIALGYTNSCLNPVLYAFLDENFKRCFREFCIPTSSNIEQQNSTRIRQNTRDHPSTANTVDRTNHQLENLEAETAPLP

[30] = AUC (0 to infinity) in Sprague-Dawley rat at 2 mg/kg, po; assay type: ADME, organism-based; parameters: dose 2 mg/kg, route oral, time infinity; settings: plasma; method in brief: as §6
Salmonella typhimurium [31] = test: Mutagenic activity in Salmonella typhimurium TA100 assessed as number of reversion mutation at 300 ug/plate; assay type: toxicity, organism-based; settings: salmonella enterica subsp. enterica serovar typhimurium; method in brief: as §3
[32] = Ratio of drug level in Sprague-Dawley rat brain to plasma at 0.5 mg/kg iv after 2 hrs; assay type: ADME, organism-based; parameters: dose 0.5 mg/kg, route intravenous; settings: read-out: BPR

Chain of C-C chemokine receptor type 1 (Homo sapiens) (P32246 whole entry): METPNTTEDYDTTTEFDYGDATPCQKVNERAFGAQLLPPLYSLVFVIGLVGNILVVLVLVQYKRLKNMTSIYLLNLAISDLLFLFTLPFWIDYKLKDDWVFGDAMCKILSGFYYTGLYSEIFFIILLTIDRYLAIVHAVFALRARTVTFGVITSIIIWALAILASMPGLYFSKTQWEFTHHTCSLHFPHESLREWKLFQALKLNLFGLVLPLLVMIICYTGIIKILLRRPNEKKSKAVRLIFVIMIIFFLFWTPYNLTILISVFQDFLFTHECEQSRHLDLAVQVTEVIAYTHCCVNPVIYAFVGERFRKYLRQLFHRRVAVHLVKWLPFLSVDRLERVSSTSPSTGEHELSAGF

CN(C)CCC(c1ccc(Cl)c(Cl)c1)N1CCOCC1 (configuration not stated)
inhibition [1]: 22.1% | inhibition (Homo sapiens [2]): 40.1% | inhibition [3]: -0.5% | inhibition (Homo sapiens [4]): 9.8% | inhibition [5]: -1.1% | inhibition [6]: 0.7% | concentration at 2 h [7]: 178 ng/mL | inhibition [8]: 11% | Activity (Salmonella typhimurium [9]): 75 | Kp at 0.25 h [10]: 22 | concentration at 1 h [11]: 33.5 ng/mL | inhibition [12]: 22.7% | survival at 336 h [13]: 60% | concentration at 0.5 h [14]: 44.5 ng/mL | inhibition in vivo at 10 mg/kg (Rattus norvegicus [15]): 47% | Activity (Rattus norvegicus [16]): Non-toxic | inhibition (Rattus norvegicus [17]): Dose-dependent effect | Activity (Salmonella typhimurium [18]): 75 | AUC(0-inf) [19]: 83.7 ng·h/mL | inhibition (Homo sapiens [20]): -2.3% | inhibition [21]: -9.5% | inhibition [22]: 4% | Activity (Salmonella typhimurium [23]): 77 | Activity (Salmonella typhimurium [24]): 12 | concentration at 0.08 h [25]: 1120 ng/mL | inhibition [26]: -6.2% | inhibition (Homo sapiens [27]): -3.6% | inhibition [28]: 11.2% | inhibition [29]: 39.7% | AUC(0-inf) [30]: 80 ng·h/mL | Activity (Salmonella typhimurium [31]): 93 | Kp at 2 h [32]: 16.4

Reference: ChEMBL document CHEMBL3352559, “Synthesis and pharmacological investigation of aralkyl diamine derivatives as potential triple reuptake inhibitors” (Eur J Med Chem, 2014)
